This excerpt belongs to a sample that is enriched for hits.
UPR XBP1 act: adaptive UPR (XBP1) activation. CHO-XBP1 luciferase reporter, IRE1-XBP1 UPR activation, luminescence; percent of tunicamycin response, DMSO as zero. activation, % at 20 µM. hit rate 0.33% among 330,000;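 active = versus positive control, 20 µM dose yields 30% or more activation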
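Material: IRE1-XBP1 luciferase reporter CHO line / Quantity: one thousand reporter cells per well / Buffer or medium: F12 with 10% serum / Compound: 20 µM single concentration, DMSO 1% / Times: 6 h treatment, 37 °C / Detection: Steady-Glo luciferase glow luminescence, 10 min after reagent addition / Benchmarks: tunicamycin high, DMSO low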
NOD2-RIPK2 inh: blocks binding of human NOD2 to RIPK2. O43353. inhibition, % at 4.98 µM. hit rate 0.38% among 360,000. AID 624267. CHO BLA complementation NOD2-RIPK2, CCF4 ratio; in the data active = inhibition above about 21%
TLR4-MyD88 BLA: TLR4-MyD88 interaction inhibition in cells; hit rate 0.18% among 200,000; HeLa CL3-4 TLR4/MyD88 BLA complementation, FRET ratio; AID 861; inhibition, % at 8.4 µM; O00206+Q99836; in the data active = inhibition above about 25%
CHOP inhibitor: inhibitors of CHOP induction in ER stress response | CHO-K1 CHOP-promoter luciferase, tunicamycin-induced, 15-18 h | inhibition, % at 10 µM | hit rate 3.8% among 220,000 | AID 2732;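 active = compounds that reduced the stress-induced luciferase reporter signal by more than about 70% of percent inhibition, limit read from the data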
TLR9-MyD88 block: inhibitors of human TLR9-MyD88 binding | Q9NR96+Q99836 | inhibition, % at 4.98 µM | hit rate 0.21% among 340,000 | CHO BLA complementation TLR9-MyD88, CCF4 FRET ratio;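 active = inhibition above the mean over all tested compounds plus 3 SD, cut at about 21% in these data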
UPR CHOP act: apoptotic UPR (CHOP) activation; CHO-CHOP luciferase reporter, luminescence; percent of tunicamycin response over DMSO baseline; activation, % at 10 µM; hit rate 0.34% among 330,000;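 active = at 10 µM dose, activation of 40% or more, normalized to positive control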
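assay system = CHO CHOP reporter cells | amount = 500 CHO-CHOP cells per well | buffer or medium = F12 with 10% FBS | incubation = 16-18 h cell attachment, then 6 h compound exposure, 37 °C | detection = luminescence read with Steady-Glo | read-out = percent activation relative to tunicamycin control | controls = tunicamycin high control, DMSO low control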
A number is an active result; i = inactive; nt = not tested or not shown.

SMILES	UPR XBP1 act	NOD2-RIPK2 inh	TLR4-MyD88 BLA	CHOP inhibitor	TLR9-MyD88 block	UPR CHOP act
CNc1ccc(/C=C2\COc3ccccc3C2=O)cc1[N+](=O)[O-]	i	i	i	i	i	i
O=C(Cn1c(=O)sc2ccccc21)NCc1ccccn1	i	i	i	74.5	i	i
CCCCCc1ccc(S(=O)(=O)NCCc2ccncc2)cc1	i	i	i	72.3	i	i
c1ccc2cc(OCCCn3ccnc3)ccc2c1	i	i	nt	nt	i	i
C=CCSc1nc2ccccc2c(=O)n1Cc1ccccc1	i	i	i	87	i	i
O=C(c1cccc(Cl)c1)c1nn(-c2ccccc2)c(=O)cc1C(F)(F)F	i	i	i	84.9	i	i
O=C(CCSc1ccccc1)NC(=O)COC(=O)C1CCCCC1	i	i	i	70	i	i
Nc1c(C(=O)Nc2ccccc2F)sc2nc(-c3ccco3)ccc12	i	i	i	i	i	i
COc1ccccc1Nc1nc(-c2sc(NC(=O)c3ccc([N+](=O)[O-])cc3)nc2C)cs1	32	nt	i	i	nt	i
Oc1ccc(C[C@H]2CN([C@@H](Cc3cccc(O)c3)CN3CCC[C@@H]3CN3C(=S)NC[C@@H]3Cc3ccccc3)C(=S)N2CC2CCCCC2)cc1	nt	i	nt	nt	nt	nt
COc1ccc(C(=O)Nc2ccc(C)cc2C(=O)c2ccccc2)cc1	i	i	i	i	i	i
CCCCCCn1c(SCC(=O)Nc2cc(C)on2)nc2ccccc2c1=O	i	i	i	75	i	i
Cn1c(N)c(C(=O)COC(=O)CCOc2ccc(C(C)(C)C)cc2)c(=O)n(C)c1=O	i	i	i	71	i	i
Cn1c(CSCc2ccc(Cl)cc2)nnc1SCC(=O)Nc1nc2ccccc2s1	i	i	i	92	i	i
Cc1cccc(NC(=O)c2cc3n(n2)C(C(F)(F)F)CC(c2ccc4c(c2)OCO4)N3)c1 (stereo not drawn)	i	i	i	71.0	i	i
OC(CN1CCN(c2ccccn2)CC1)Cn1c2ccccc2c2ccccc21 (stereo not drawn)	i	i	i	72	i	i
CCOc1ccccc1Nc1nc(-c2sc(NC(=O)c3ccccc3)nc2C)cs1	i	nt	i	i	nt	i
COc1cccc(Oc2cn[nH]c2-c2ccc(O)cc2O)c1	i	i	i	nt	i	i
CC(OC(=O)CCC(=O)c1ccc(Cl)s1)C(=O)NC1(C#N)CCCCC1 (stereo not drawn)	i	i	nt	nt	i	i
Cc1ccc(N2C(=O)C3C4C=CC(CNC(=S)N5CCN(c6cccc(C)c6)C(C)C5)(O4)C3C2=O)cc1 (stereo not drawn)	i	i	i	92	i	i
CC(=O)c1sc(NC(=O)c2oc3ccc(F)cc3c2C)nc1C	i	i	nt	nt	i	i
CC(O)CNc1nc2c(c(=O)n(Cc3ccc(Cl)cc3)c(=O)n2C)n1C (stereo not drawn)	i	i	nt	nt	i	i
O=C(OCn1ncc(Br)c(Br)c1=O)c1ccc(F)cc1	i	74	i	nt	35	i
O=C1N(Cc2ccc(F)cc2Cl)c2ccccc2C12OCCCO2	i	i	i	79.7	i	i
Cc1ccc(S(=O)(=O)NCCC(=O)N2CCN(Cc3ccccc3)CC2)cc1	i	i	i	82	i	i
SMILES	UPR XBP1 act	NOD2-RIPK2 inh	TLR4-MyD88 BLA	CHOP inhibitor	TLR9-MyD88 block	UPR CHOP act
Cc1cc(Br)cnc1NC(=S)Nc1ccc(F)cc1F	i	i	i	i	i	i
C=Cc1ccc(N=Cc2c(O)ccc3ccccc23)cc1	i	i	nt	nt	i	i
COc1coc(C(O)CN)cc1=O (stereo not drawn)	i	i	i	i	i	i
COc1ccccc1Nc1nc(-c2sc(NC(=O)c3ccccc3)nc2C)cs1	i	i	i	i	i	i
O=C(Nc1cc(C(F)(F)F)ccc1N1CCOCC1)c1cccc(F)c1	i	i	i	76.1	i	i
CCCn1c(=O)[nH]c(=O)c2c(C(F)(F)F)cc(-c3ccc(C)cc3)nc21	i	i	i	i	i	i
COc1ccc(/C=N/NC(=O)c2ccco2)cc1Cn1nc(C)cc1C	i	i	i	i	i	i
CCN1CCc2c(sc(NC(=O)c3ccc(S(=O)(=O)N(C)c4ccccc4)cc3)c2C(=O)NC)C1	i	i	nt	nt	i	i
CCc1ccc(-c2nc(CN3CCC(C(=O)N4CCN(c5ccccc5)CC4)CC3)c(C)o2)cc1	i	i	i	98	i	i
CC(Sc1n[nH]c(-c2ccccc2)n1)C(=O)c1c(N)n(C)c(=O)n(C)c1=O (stereo not drawn)	i	i	nt	nt	i	i
CCOc1ccc(-c2nc(N)ncc2-c2ccccc2)c(O)c1	i	i	i	91	i	i
O=C(NCc1nnnn1-c1ccc(Cl)cc1)c1ccc(Br)o1	i	i	nt	nt	i	i
CC1CCCC(NC(=O)COC(=O)c2ccccc2NC(=O)c2ccco2)C1C (stereo not drawn)	i	i	i	92.5	i	i
COc1ccc(-c2cc(=O)[nH]c(N3CCN(Cc4ccccc4)CC3)n2)cc1	i	i	nt	nt	i	i
CCCOc1ccc(C(=O)C(CN2CCCC2)c2ccccc2)cc1 (stereo not drawn)	nt	i	i	i	i	nt
N#C/C(=C\c1cn[nH]c1-c1ccccc1)C(=O)NC1CCCCCC1	i	i	i	72	i	i
CC(C)Cn1c(SCc2nc3ccccc3c(=O)[nH]2)nc2ccccc2c1=O	i	i	i	82	i	i
CC(CCC(C)C(C)(C)C)[C@@H]1CC[C@H]2C3C[C@H](OS(O)(=S)=S)[C@H]4C[C@H](OS(O)(=S)=S)[C@@H](OS(O)(=S)=S)C[C@]4(C)[C@H]3CC[C@]12C (stereo partly drawn) (tested in a mixture with another compound)	i	24	nt	nt	i	i
CCN(CC)C(=O)C1=C(C)N(Cc2ccc(OC)cc2)C(=O)C(CC(=O)NC2CC2)C1 (stereo not drawn)	nt	i	nt	nt	i	nt
CC(C)CCNc1nc2c(c(=O)n(Cc3cccc(F)c3)c(=O)n2C)n1C	i	i	i	71	i	i
COC(=O)[C@]12CCCCC=C1N(Cc1ccc3c(c1)OCO3)C(=O)[C@H](CC(=O)NCCCN1CCCC1=O)C2	nt	i	nt	nt	nt	nt
O=C(Nc1ccc(Cl)c(Cl)c1)Nc1ccc(N2CCCC2)c(S(=O)(=O)Nc2ccccc2Cl)c1	i	i	i	78.9	i	i
O=C(CCC1CCCC1)N1CCN(C(=O)COc2ccccc2)CC1	i	i	i	75	i	i
Cc1cc(NC(=O)CSc2nc3ccccc3c(=O)n2Cc2ccc(F)cc2)no1	i	i	i	78	i	i
CCOC(=O)c1cc2c(nc1C)-c1cc(Cl)cc(Cl)c1OC2O (stereo not drawn)	i	i	i	89	i	i
CCCc1nc2ccccc2c(C(=O)OCC(=O)Nc2cccc(S(=O)(=O)N3CCOCC3)c2)c1CC	i	i	i	77	i	i
Cc1ccc(N=Cc2c(O)c3ccccc3oc2=O)c(C)c1	i	i	nt	nt	i	i
CCc1ccccc1NC(=O)CNC(=O)c1ccc(-n2cncn2)c([N+](=O)[O-])c1	i	i	nt	nt	i	i
CC(=O)c1ccc(NC(=S)NC(C)c2ccc(Cl)cc2Cl)cc1 (stereo not drawn)	i	i	i	73	i	i
